Source: ChEMBL document CHEMBL5058577, “EUbOPEN Chemogenomics Library 2 (Multiplex)” (2022)

Test system: U2OS
Experiment: Multiplex assay against U2OS
Assay type: toxicity, cell-based
Details: human
Method in brief: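 Four dyes were applied at seeding to live cells: Hoechst33342, BioTracker Green Microtubule Cytoskeleton Dye, MitoTracker Red and Annexin V Alexa Fluor 680. Imaging after compound addition used a CQ1 microscope at 37°C and 5% CO2. CellPathfinder machine-learning gating then sorted cells into Hoechst high-intensity objects or normal cells, normal cells into healthy, pyknosed or fragmented nuclei, and pyknosed cells into mitotic or apoptotic, with tubulin, mitochondrial-mass and membrane-permeability phenotypes given as per cents of healthy-nucleus cells.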

[1] = 12 h, 1 µM, compound concentration 1 uM, replicate 1
[2] = 12 h, 1 µM, compound concentration 1 uM, replicate 2
[3] = 12 h, 10 µM, compound concentration 10 uM, replicate 1
[4] = 12 h, 10 µM, compound concentration 10 uM, replicate 2
[5] = 24 h, 1 µM, compound concentration 1 uM, replicate 1
[6] = 24 h, 1 µM, compound concentration 1 uM, replicate 2
[7] = 24 h, 10 µM, compound concentration 10 uM, replicate 1
[8] = 24 h, 10 µM, compound concentration 10 uM, replicate 2
[9] = 48 h, 1 µM, compound concentration 1 uM, replicate 1
[10] = 48 h, 1 µM, compound concentration 1 uM, replicate 2
[11] = 48 h, 10 µM, compound concentration 10 uM, replicate 1
[12] = 48 h, 10 µM, compound concentration 10 uM, replicate 2

NCCc1cn(S(=O)(=O)c2c(Cl)nc3sccn23)c2ccccc12.O=C(O)C(=O)O
Population Apoptotic (%) [1]: 66%
Population Fragmented Nuclei (%) [1]: 30%
Population Healthy Nuclei (%) [1]: 58%
Population Hoechst High Intensity Objects (%) [1]: 1%
Population Membrane Permeable-Phenotype (%) [1]: 9%
Population Mitochondria Different-Phenotype (%) [1]: 6%
Population Mitotic Cells (%) [1]: 33%
Population Normal (%) [1]: 98%
Population Pyknosed Nuclei (%) [1]: 10%
Population Tubulin-Different-Phenotype (%) [1]: 6%
Total Cell Count [1]: 280
Population Apoptotic (%) [2]: 81%
Population Fragmented Nuclei (%) [2]: 17%
Population Healthy Nuclei (%) [2]: 72%
Population Membrane Permeable-Phenotype (%) [2]: 4%
Population Mitochondria Different-Phenotype (%) [2]: 8%
Population Mitotic Cells (%) [2]: 18%
Population Pyknosed Nuclei (%) [2]: 9%
Total Cell Count [2]: 116
Population Apoptotic (%) [3]: 71%
Population Fragmented Nuclei (%) [3]: 26%
Population Healthy Nuclei (%) [3]: 42%
Population Hoechst High Intensity Objects (%) [3]: 5%
Population Membrane Permeable-Phenotype (%) [3]: 42%
Population Mitochondria Different-Phenotype (%) [3]: 60%
Population Mitotic Cells (%) [3]: 28%
Population Normal (%) [3]: 94%
Population Pyknosed Nuclei (%) [3]: 30%
Population Tubulin-Different-Phenotype (%) [3]: 59%
Total Cell Count [3]: 221
Population Apoptotic (%) [4]: 82%
Population Fragmented Nuclei (%) [4]: 20%
Population Healthy Nuclei (%) [4]: 53%
Population Hoechst High Intensity Objects (%) [4]: 4%
Population Membrane Permeable-Phenotype (%) [4]: 30%
Population Mitochondria Different-Phenotype (%) [4]: 71%
Population Mitotic Cells (%) [4]: 17%
Population Normal (%) [4]: 95%
Population Pyknosed Nuclei (%) [4]: 26%
Population Tubulin-Different-Phenotype (%) [4]: 50%
Total Cell Count [4]: 115
Population Apoptotic (%) [5]: 69%
Population Fragmented Nuclei (%) [5]: 25%
Population Healthy Nuclei (%) [5]: 66%
Population Hoechst High Intensity Objects (%) [5]: 1%
Population Membrane Permeable-Phenotype (%) [5]: 6%
Population Mitochondria Different-Phenotype (%) [5]: 5%
Population Mitotic Cells (%) [5]: 30%
Population Normal (%) [5]: 98%
Population Pyknosed Nuclei (%) [5]: 8%
Population Tubulin-Different-Phenotype (%) [5]: 3%
Total Cell Count [5]: 326
Population Apoptotic (%) [6]: 78%
Population Fragmented Nuclei (%) [6]: 20%
Population Healthy Nuclei (%) [6]: 70%
Population Membrane Permeable-Phenotype (%) [6]: 9%
Population Mitochondria Different-Phenotype (%) [6]: 7%
Population Mitotic Cells (%) [6]: 21%
Population Pyknosed Nuclei (%) [6]: 9%
Population Tubulin-Different-Phenotype (%) [6]: 7%
Total Cell Count [6]: 151
Population Apoptotic (%) [7]: 83%
Population Fragmented Nuclei (%) [7]: 29%
Population Healthy Nuclei (%) [7]: 38%
Population Hoechst High Intensity Objects (%) [7]: 6%
Population Membrane Permeable-Phenotype (%) [7]: 26%
Population Mitochondria Different-Phenotype (%) [7]: 63%
Population Mitotic Cells (%) [7]: 16%
Population Normal (%) [7]: 93%
Population Pyknosed Nuclei (%) [7]: 31%
Population Tubulin-Different-Phenotype (%) [7]: 26%
Total Cell Count [7]: 240
Population Apoptotic (%) [8]: 86%
Population Fragmented Nuclei (%) [8]: 20%
Population Healthy Nuclei (%) [8]: 46%
Population Hoechst High Intensity Objects (%) [8]: 3%
Population Mitochondria Different-Phenotype (%) [8]: 67%
Population Mitotic Cells (%) [8]: 13%
Population Normal (%) [8]: 96%
Population Pyknosed Nuclei (%) [8]: 33%
Population Tubulin-Different-Phenotype (%) [8]: 38%
Total Cell Count [8]: 116
Population Apoptotic (%) [9]: 81%
Population Fragmented Nuclei (%) [9]: 21%
Population Healthy Nuclei (%) [9]: 70%
Population Hoechst High Intensity Objects (%) [9]: 1%
Population Membrane Permeable-Phenotype (%) [9]: 5%
Population Mitochondria Different-Phenotype (%) [9]: 4%
Population Mitotic Cells (%) [9]: 18%
Population Normal (%) [9]: 98%
Population Pyknosed Nuclei (%) [9]: 8%
Population Tubulin-Different-Phenotype (%) [9]: 2%
Total Cell Count [9]: 454
Population Apoptotic (%) [10]: 85%
Population Healthy Nuclei (%) [10]: 66%
Population Hoechst High Intensity Objects (%) [10]: 6%
Population Membrane Permeable-Phenotype (%) [10]: 10%
Population Mitochondria Different-Phenotype (%) [10]: 7%
Population Mitotic Cells (%) [10]: 14%
Population Normal (%) [10]: 93%
Population Pyknosed Nuclei (%) [10]: 12%
Population Tubulin-Different-Phenotype (%) [10]: 7%
Total Cell Count [10]: 182
Population Apoptotic (%) [11]: 92%
Population Fragmented Nuclei (%) [11]: 37%
Population Healthy Nuclei (%) [11]: 27%
Population Hoechst High Intensity Objects (%) [11]: 7%
Population Membrane Permeable-Phenotype (%) [11]: 25%
Population Mitochondria Different-Phenotype (%) [11]: 56%
Population Mitotic Cells (%) [11]: 7%
Population Normal (%) [11]: 92%
Population Pyknosed Nuclei (%) [11]: 35%
Population Tubulin-Different-Phenotype (%) [11]: 25%
Total Cell Count [11]: 241
Population Fragmented Nuclei (%) [12]: 29%
Population Healthy Nuclei (%) [12]: 34%
Population Membrane Permeable-Phenotype (%) [12]: 42%
Population Mitochondria Different-Phenotype (%) [12]: 65%
Population Tubulin-Different-Phenotype (%) [12]: 42%
Total Cell Count [12]: 127
